Blank lines part the entries; values can stand above or below the molecule they belong to. Calls of active or inactive are those of the source. The rule behind the calls is not given here.
Legend:
[1] = biological target: T1, Prolyl endopeptidase FAP (Homo sapiens, UniProt Q12884); experiment: Prodrug activation assessed as recombinant human FAP-alpha mediated (S)-((3S,5R,8R,9S,10S,11S,13R,14S,17R)-11,14-dihydroxy-10,13-dimethyl-12-oxo-17-(2-oxo-2H-pyran-5-yl)hexadecahydro-1H-cyclopenta[a]phenanthren-3-yl) 2-aminopropanoate formation […] after 90 mins by UPLC-MS/MS analysis; conditions: 1.5 h
T1 sequence (Q12884 whole entry): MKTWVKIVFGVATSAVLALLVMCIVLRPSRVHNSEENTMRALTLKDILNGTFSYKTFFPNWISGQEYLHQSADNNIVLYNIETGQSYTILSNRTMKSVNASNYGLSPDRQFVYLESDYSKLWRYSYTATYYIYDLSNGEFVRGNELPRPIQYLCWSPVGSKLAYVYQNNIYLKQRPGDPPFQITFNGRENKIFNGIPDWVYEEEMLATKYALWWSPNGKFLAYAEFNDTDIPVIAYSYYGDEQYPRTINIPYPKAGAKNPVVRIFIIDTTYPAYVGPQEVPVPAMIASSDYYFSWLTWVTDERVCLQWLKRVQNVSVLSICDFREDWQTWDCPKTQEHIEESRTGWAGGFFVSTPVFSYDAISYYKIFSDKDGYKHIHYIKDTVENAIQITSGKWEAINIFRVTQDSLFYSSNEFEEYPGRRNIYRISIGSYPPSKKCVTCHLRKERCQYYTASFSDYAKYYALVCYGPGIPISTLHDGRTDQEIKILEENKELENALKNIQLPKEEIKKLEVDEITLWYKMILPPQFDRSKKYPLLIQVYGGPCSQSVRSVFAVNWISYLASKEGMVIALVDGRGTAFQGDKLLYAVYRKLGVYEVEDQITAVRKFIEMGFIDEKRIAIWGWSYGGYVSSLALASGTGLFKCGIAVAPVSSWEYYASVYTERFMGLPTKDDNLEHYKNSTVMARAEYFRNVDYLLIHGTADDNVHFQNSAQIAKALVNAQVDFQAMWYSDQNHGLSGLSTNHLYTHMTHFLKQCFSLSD
In short: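 Prodrug at 0.625–40 μmol/L incubated with rhFAPα at 0.45 μg/mL and internal standard in 0.2 mL PBS, pH 7.4, at 37 °C for 90 min. Quenched with MeCN and spun at 18 000g for 15 min; product measured by UPLC-MS/MS. S50 and Vmax fitted with an allosteric sigmoidal model; CLint = Vmax/S50. Three independent experiments.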

[2] = tested on: MCF7; experiment: Antiproliferative activity against FAP-alpha deficient human MCF7 cells incubated for 48 hrs by MTT assay; type: functional, cell-based; conditions: MCF7, 48 h
In short: (§1)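 Cells grown in DMEM with 10% FBS and 1% penicillin-streptomycin at 37 °C, 5% CO2; 10% heat-inactivated FBS used during cytotoxicity testing to exclude serum FAP activity. Viability read by MTT; IC50 as mean ± SEM of at least three independent experiments. Transfected lines were made from MDA-MB-231 with human FAPα plasmid or empty pCMV6-Entry vector and checked by Western blot at 48 h.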

[3] = tested on: MDA-MB-231; experiment: Antiproliferative activity against FAP-alpha deficient human MDA-MB-231 cells incubated for 48 hrs by MTT assay; type: functional, cell-based; conditions: MDA-MB-231, 48 h; in short: as §1
[4] = tested on: MDA-MB-435; experiment: Antiproliferative activity against wild type human MDA-MB-435 cells expressing FAP-alpha incubated for 48 hrs by MTT assay; type: functional, cell-based; conditions: MDA-MB-435, 48 h; in short: as §1
[5] = tested on: MDA-MB-231; experiment: Antiproliferative activity against human MDA-MB-231 cells assessed as decrease in cell viability at 62.5 to 500 nmol/L after 72 hrs by MTT assay; type: functional, cell-based
[6] = Cytotoxicity in BMSC (unknown origin) assessed as cell viability at 1000 nmol/L after 72 hrs by MTT assay; type: cell-based; conditions: unidentified, 1 µM
[7] = tested on: MDA-MB-231; experiment: Antiproliferative activity against human MDA-MB-231 cells transfected with human FAP-alpha incubated for 48 hrs by MTT assay; type: functional, cell-based; conditions: MDA-MB-231, 48 h; in short: as §1
[8] = tested on: MDA-MB-231; experiment: Antiproliferative activity against human MDA-MB-231 cells transfected with pCMV6 incubated for 48 hrs by MTT assay; type: functional, cell-based; conditions: MDA-MB-231, 48 h; in short: as §1
[9] = tested on: Mus musculus; experiment: Cardiotoxicity in BALB/C nude mouse xenografted with human MDA-MB-231 cells assessed as increase in LDH level at 4 umol/kg, iv administered starting on day 5 measured after day 22; type: toxicity, organism-based; conditions: in vivo
In short: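 Xenograft-bearing mice dosed iv daily in 5% HS15. Blood taken by cardiac puncture before sacrifice and spun at 3000 rpm for 20 min at 4 °C to give serum. D-LDH activity measured by colorimetric kit. n = 6, one-way ANOVA with Tukey's test against HS15 control.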

[10] = tested on: Mus musculus; experiment: Cardiotoxicity in BALB/C nude mouse xenografted with human MDA-MB-231 cells assessed as decrease in left ventricular internal systole dimension at 4 umol/kg, iv administered starting on day 5 measured after day 22 by echocardiography; type: toxicity, organism-based; conditions: in vivo
In short: (§2)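 MDA-MB-231 xenograft mice dosed iv daily in 5% HS15 from day 5, 22 days of treatment. Transthoracic echocardiography with a 21 MHz transducer under 1.5% isoflurane, supine position. M-mode images from parasternal short-axis view at papillary muscle level, used to derive LVIDd, LVIDs, IVSd and IVSs. n = 6, mean ± SEM, one-way ANOVA with Tukey's test.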

[11] = Acute toxicity in iv dosed Kunming mouse measured less than 4 hrs post dose; type: organism-based; conditions: in vivo
In short: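 Kunming mice (22.0−28.0 g), half male and half female, 10 groups of n = 10. Single iv dose on day 1 across five levels per compound (prodrug 29.98–50.00 μmol/kg; arenobufagin 4.50–8.00 μmol/kg). Watched continuously for 8 h for abnormal behaviour and deaths, then intermittently for 2 weeks, and sacrificed day 14. LD50 by Bliss method.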

[12] = tested on: Mus musculus; experiment: Cardiotoxicity in BALB/C nude mouse xenografted with human MDA-MB-231 cells assessed as increase in interventricular septal diastole dimension at 4 umol/kg, iv administered starting on day 5 measured after day 22 by echocardiography; type: toxicity, organism-based; conditions: in vivo; in short: as §2
[13] = tested on: Mus musculus; experiment: Cardiotoxicity in BALB/C nude mouse xenografted with human MDA-MB-231 cells assessed as decrease in left ventricular internal diastole dimension at 4 umol/kg, iv administered starting on day 5 measured after day 22 by echocardiography; type: toxicity, organism-based; conditions: in vivo; in short: as §2
[14] = tested on: Mus musculus; experiment: Cardiotoxicity in BALB/C nude mouse xenografted with human MDA-MB-231 cells assessed as increase in interventricular septal systole dimension at 4 umol/kg, iv administered starting on day 5 measured after day 22 by echocardiography; type: toxicity, organism-based; conditions: in vivo; in short: as §2
[15] = tested on: MDA-MB-231; experiment: Antitumor activity against human MDA-MB-231 cells xenografted in BALB/C nude mouse at 4 umol/kg, iv administered starting on day 5 measured after day 22 by Ki67 staining-based assay relative to control; type: functional
In short: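 Female BALB/C nude mice, MDA-MB-231 cells (1 × 10^7) injected subcutaneously in Matrigel–PBS 1:1. Daily iv dosing in 5% HS15 vehicle from day 5. Tumours fixed and paraffin-embedded, 5 μm sections, anti-Ki67 IHC, read blind by a pathologist. Proliferative index by image analysis, n = 6. Compared with 5% HS15 control by one-way ANOVA and Tukey's test.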

[16] = tested on: MDA-MB-231; experiment: Antitumor activity against human MDA-MB-231 cells xenografted in BALB/C nude mouse assessed as tumor regression at 4 umol/kg, iv administered starting on day 5 measured after day 22 by Ki67 staining-based assay; type: functional, organism-based
[17] = tested on: Mus musculus; experiment: Acute toxicity in Kunming mouse assessed as mortality at 4 umol/kg, iv after 8 hrs post dose; type: organism-based; conditions: in vivo
[18] = tested on: Mus musculus; experiment: Cardiotoxicity in BALB/C nude mouse xenografted with human MDA-MB-231 cells assessed as cytoplasmic vacuolization at 4 umol/kg, iv administered starting on day 5 measured after day 22 by hematoxylin-eosin staining-based assay; type: toxicity, organism-based; conditions: in vivo
In short: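 Xenograft mice (MDA-MB-231, female BALB/C nude) dosed iv daily in 5% HS15 from day 5. Heart fixed 24 h, paraffin-embedded, cut into 5 μm sections and stained with H&E. Vacuolization scored by a pathologist blind to treatment.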

[19] = biological target: T1, Prolyl endopeptidase FAP; experiment: Prodrug activation assessed as recombinant human FAP-alpha mediated (3S,5R,8R,9S,10S,11S,13R,14S,17R)-11,14-dihydroxy-10,13-dimethyl-12-oxo-17-(2-oxo-2H-pyran-5-yl)hexadecahydro-1H-cyclopenta[a]phenanthren-3-yl 4-aminobenzoate formation at 40 umol/L after 6 hrs by UPLC-MS/MS analysis; conditions: 40 µM
In short: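 Prodrug at 40 μmol/L incubated with rhFAPα at 0.45 μg/mL in 0.2 mL buffer at 37 °C for 6 h, with bufalin at 2 μmol/L as internal standard. Stopped with acetonitrile and spun at 18 000g for 15 min. Released active form measured by UPLC-MS/MS via peak-area ratio against a standard curve of 0.625–40 μmol/L.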

CL [1]: 23240 µL/min/mg
SMILES: C[C@H](NC(=O)[C@@H]1CCCN1C(=O)CNC(=O)OCc1ccccc1)C(=O)O[C@H]1CC[C@@]2(C)[C@H](CC[C@@H]3[C@@H]2[C@H](O)C(=O)[C@]2(C)[C@@H](c4ccc(=O)oc4)CC[C@]32O)C1

IC50 [2]: 1.06 nM
IC50 [3]: 4.81 nM
IC50 [4]: 10 nM
IC50 [7]: 7.19 nM
IC50 [8]: 5.19 nM
SMILES: C[C@]12CC[C@H](OC(=O)[C@@H](N)Cc3c[nH]c4ccccc34)C[C@H]1CC[C@@H]1[C@@H]2[C@H](O)C(=O)[C@]2(C)[C@@H](c3ccc(=O)oc3)CC[C@]12O
Activity [5]: Active
Activity [6]: Non-Toxic

SMILES: C[C@]12CC[C@H](O)C[C@H]1CC[C@@H]1[C@@H]2[C@H](O)C(=O)[C@]2(C)[C@@H](c3ccc(=O)oc3)CC[C@]12O
Activity [9]: Toxic
IC50 [2]: 8.88 nM
IC50 [3]: 15.7 nM
Activity [10]: Toxic
IC50 [4]: 22.4 nM
LD50 at 4 h [11]: 6.82 µmol/kg
Activity [12]: Toxic
Activity [13]: Toxic
Activity [5]: Active
Activity [14]: Toxic
Activity [15]: 45 - 50%
Activity [16]: Active
Activity [17]: Non-Toxic
Activity [6]: Non-Toxic
Activity [18]: Toxic

Drug metabolism [19]: Metabolite_Notdetected
SMILES: C[C@]12CC[C@H](OC(=O)c3ccc(NC(=O)[C@@H]4CCCN4C(=O)CNC(=O)OCc4ccccc4)cc3)C[C@H]1CC[C@@H]1[C@@H]2[C@H](O)C(=O)[C@]2(C)[C@@H](c3ccc(=O)oc3)CC[C@]12O

Source: ChEMBL document CHEMBL4038302, “Fibroblast Activation Protein α Activated Tripeptide Bufadienolide Antitumor Prodrug with Reduced Cardiotoxicity” (J Med Chem, 2017)
